PMC6641930 (ACS Omega, 2017)
Where “and” joins values, the source holds several entries; their conditions need not be identical. Equal values may be shown once. Read-outs that look alike come from different tables or passages of the source.

Experiments:
TTR fibrils [1] = molecular target: T1, TTR fibrils (Homo sapiens, UniProt P02766); test: Fluorescence emission of probe bound to TTR fibrils; type: binding; conditions: 5 μM fibrils + 1 μM probe; pH 3.0; excitation 330 nm
Procedure, shortened: (§1)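 Fibrils made from pH 3.0 (TTR: purified WT TTR in 50 mM NaAc/100 mM NaCl; bovine insulin or hen lysozyme: 200 μM in 25 mM HCl pH 1.6 at 65 °C, then dialysed into NaAc/NaCl pH 3.0). 1.0 μM probe from DMSO stock mixed with 5 μM fibrils (monomer basis) in HOAc/NaAc pH 3.0. Excitation 330 nm, emission 350–600 nm. Fold increase taken relative to free probe in buffer.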

Aβ1-42 fibrils [2] = molecular target: T2, Aβ1-42 fibrils (Homo sapiens, UniProt P05067); test: Fluorescence lifetime; conditions: for α1 (normalized pre-exponential factor) / α2 (normalized pre-exponential factor) / τ2 / λem1 (emission wavelength of decay) / τ1: B: bound to Aβ1-42 fibrils in PBS buffer; for τavg (average fluorescence lifetime): B: bound to Aβ1-42 fibrils in PBS buffer pH 7.5, [probe] = 5 μM; for τavg (average fluorescence lifetime) / λem1 (emission wavelength of decay) / τ1: [fibrils] = 20 μM; for λem1 (emission wavelength of decay) / τ1: [probe] = 5 μM
T2 sequence (P05067 672-713): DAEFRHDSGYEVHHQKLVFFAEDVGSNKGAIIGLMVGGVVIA
Procedure, shortened: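 Time-correlated single photon counting on 5 μM probe with 20 μM Aβ1-42 fibrils (monomer basis) in PBS pH 7.5 at 25 °C, not degassed. Excitation 337 nm; decay recorded at the bound-probe emission maximum. Instrument response is measured with fibril solution. Multi-exponential fits are judged by χ2 and residuals. Uncertainty is within 10%.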

TTR fibrils [3] = molecular target: T1, TTR fibrils; test: Titration of TTR fibrils on a fixed probe concentration; type: binding
Procedure, shortened: (§2)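 Fibrils (0–20 μM, monomer basis) are titrated onto fixed probe: 1 μM, or 0.5 μM for Aβ1-42 fibrils. Buffers are pH 3.0 for TTR, insulin and lysozyme, and PBS pH 7.5 for Aβ1-42 (10 μM, 37 °C, 24 h quiescent). Samples equilibrate 30 min at room temperature. Excitation 330 nm, emission 350–700 nm. Kd comes from a one-site nonlinear fit with fixed Bmax correcting for unbound probe. SD is from two independent binding series.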

native Aβ1-42 = native Aβ1-42 (Homo sapiens, UniProt P05067); test: Fluorescence emission of probe with freshly dissolved native Aβ1-42; type: binding; conditions: 5 μM native Aβ1-42 + 1 μM probe; PBS buffer
native Aβ1-42, sequence (P05067 672-713): as above
Procedure, shortened: (§3)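 Probe (1.0 μM final, from DMSO stock) is read free in buffer or with 5 μM native protein (monomer basis). Buffers are HOAc/NaAc pH 3.0 or PBS pH 7.5. Aβ1-42 is recombinant with an extra N-terminal Met, freshly gel-filtered monomer in PBS pH 7.5. Spectra are recorded at 330 nm excitation, 350–600 nm emission, with identical instrument settings.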

Aβ1-42 fibrils [4] = molecular target: T2, Aβ1-42 fibrils; test: Fluorescence emission of probe bound to Aβ1-42 fibrils; type: binding; conditions: PBS buffer pH 7.5; for Int: fold increase in fluorescence intensity upon binding to Aβ1-42 fibrils: 5 μM fibrils (monomer basis) + 1 μM probe, versus free probe; for λem2: emission maxima of probe bound to Aβ1-42 fibrils: 5 μM fibrils + 1 μM probe, excitation 330 nm
Procedure, shortened: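 Recombinant Aβ1-42 (extra N-terminal Met), solubilised in 6 M GuHCl and gel-filtered into PBS pH 7.5. […] Probe (1.0 μM, from DMSO stock) mixed with 5 μM fibrils or freshly dissolved monomer (monomer basis) in PBS pH 7.5. Emission spectra at 330 nm excitation, identical settings.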

insulin fibrils [5] = molecular target: T3, insulin fibrils (Bos taurus, UniProt P01317); test: Fluorescence emission of probe bound to insulin fibrils; type: binding, Bovine; conditions: pH 3.0; for Int: fold increase in fluorescence intensity upon binding to insulin fibrils: 5 μM fibrils (monomer basis) + 1 μM probe, versus free probe; for λem2: emission maxima of probe bound to insulin fibrils: 5 μM fibrils + 1 μM probe, excitation 330 nm
T3 sequence (P01317 25-54 limits assumed): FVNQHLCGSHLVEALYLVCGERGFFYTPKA
T3 sequence (P01317 85-105 limits assumed): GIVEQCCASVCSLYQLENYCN
Procedure, shortened: as §1

Aβ1-42 fibrils [6] = molecular target: T2, Aβ1-42 fibrils; test: Titration of Aβ1-42 fibrils on a fixed probe concentration; type: binding
Procedure, shortened: as §2

lysozyme fibrils [7] = molecular target: T4, lysozyme fibrils (Gallus gallus, UniProt P00698); test: Fluorescence emission of probe bound to lysozyme fibrils; type: binding, chicken; conditions: pH 3.0; for Int: fold increase in fluorescence intensity upon binding to lysozyme fibrils: 5 μM fibrils (monomer basis) + 1 μM probe, versus free probe; for λem2: emission maxima of probe bound to lysozyme fibrils: 5 μM fibrils + 1 μM probe, excitation 330 nm
T4 sequence (P00698 19-147): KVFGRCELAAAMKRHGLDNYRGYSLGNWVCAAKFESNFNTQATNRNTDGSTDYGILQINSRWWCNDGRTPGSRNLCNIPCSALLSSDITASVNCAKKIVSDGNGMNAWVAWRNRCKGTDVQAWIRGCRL
Procedure, shortened: as §1

TTR fibrils [8] = molecular target: T1, TTR fibrils; conditions: two separate binding events, cited from earlier work
lysozyme fibrils [9] = molecular target: T4, lysozyme fibrils; test: Titration of lysozyme fibrils on a fixed probe concentration; type: binding, chicken
Procedure, shortened: as §2

[10] = UV-vis absorption and fluorescence spectra in methanol; type: physicochemical; conditions: for λmax (em): excitation 330 nm, [probe] = 20 μM; for ε: four concentrations
Procedure, shortened: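 Absorption is read in methanol in a 1 cm quartz cuvette at room temperature, at 20 μM and at four concentrations (50–5 μM, or 10–2 μM for one probe) for ε. Fluorescence of 20 μM probe in methanol uses 330 nm excitation, 350–600 nm emission and 1 nm resolution.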

Fluorescence lifetime = type: physicochemical; conditions: A: degassed methanol, [probe] = 5 μM; for τ1: excitation 337 nm
Procedure, shortened: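 TCSPC decays of 5 μM probe in argon-degassed methanol, excited at 337 nm and monitored at each emission maximum at room temperature. Instrument response is determined with a fibril solution. Decays are fitted to a sum of exponentials, with fit quality judged by χ2, residual distribution and residual autocorrelation. Average lifetime is calculated from amplitudes and lifetimes. Lifetime uncertainty is within 10%.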

insulin fibrils [11] = molecular target: T3, insulin fibrils; test: Titration of insulin fibrils on a fixed probe concentration; type: binding, Bovine
Procedure, shortened: as §2

native TTR = native TTR (Homo sapiens, UniProt P02766); test: Fluorescence emission of probe with native TTR; type: binding; conditions: 5 μM native TTR + 1 μM probe
Procedure, shortened: as §3

lysozyme fibrils [12] = molecular target: T4, lysozyme fibrils; conditions: two binding sites, cited from earlier work
[13] = cited from earlier work
insulin fibrils [14] = molecular target: T3, insulin fibrils; conditions: read-out: Kd of ThT binding to insulin fibrils; one binding site; cited from earlier work
[15] = read-out: Kd1, TTR fibrils (high-affinity binding site)

Row | SMILES | λem2: emission maxima of probe bound to TTR fibrils (TTR fibrils [1]) | α1 (normalized pre-exponential factor) (Aβ1-42 fibrils [2]) | α2 (normalized pre-exponential factor) (Aβ1-42 fibrils [2]) | τ2 (Aβ1-42 fibrils [2]) [ns] | τavg (average fluorescence lifetime) (Aβ1-42 fibrils [2]) | λem1 (emission wavelength of decay) (Aβ1-42 fibrils [2]) [nm] | τ1 (Aβ1-42 fibrils [2]) [ns] | Kd (TTR fibrils [3]) [µM] | Int: fold increase in fluorescence intensity upon binding to Aβ1-42 fibrils (Aβ1-42 fibrils [4]) [fold] | Int: fold increase in fluorescence intensity upon binding to insulin fibrils (insulin fibrils [5]) [fold] | λem2: emission maxima of probe bound to insulin fibrils (insulin fibrils [5]) | Kd (Aβ1-42 fibrils [6]) [µM] | Int: fold increase in fluorescence intensity upon binding to lysozyme fibrils (lysozyme fibrils [7]) [fold] | λem2: emission maxima of probe bound to lysozyme fibrils (lysozyme fibrils [7]) [nm] | Kd (lysozyme fibrils [9]) [µM] | Stokes shift [10] [nm] | λmax (abs) [10] [nm] | λmax (em) [10] [nm] | ε [10] | fluorescence / binding with freshly prepared native Aβ1-42 (native Aβ1-42) | further results
1 | Oc1ccc(/C=C/c2ccccc2)cc1O [Compound 2, (E)-4-Styrylbenzene-1,2-diol] | 395 nm | 0.86 | 0.14 | 2.31 | 1.3 ns and 1.33 ns | 410 | 0.28 | 15.1 ± 0.9 | 2.6 | 7.5 | 382 nm | 4.3 ± 0.2 | 3.8 | 382 | 7 ± 1.6 | 61 | 325 | 386 | 25 038 L·M^–1 cm^–1 | Neither 2, 4, or 5 fluoresced appreciably | λem2: emission maxima of probe bound to Aβ1-42 fibrils (Aβ1-42 fibrils [4]): 384 nm; α1 (normalized pre-exponential factor) (Fluorescence lifetime): 1; λem1 (emission wavelength of decay) (Fluorescence lifetime): 395 nm; τavg (average fluorescence lifetime) (Fluorescence lifetime): <0.05 ns; τ1 (Fluorescence lifetime): < 0.05 ns; Kd (insulin fibrils [11]): 8 ± 1.6 µM
2 | Oc1ccc(/C=C/c2cccc3ccccc23)cc1O [Compound 1, (E)-4-(2-(naphthalen-1-yl)vinyl)benzene-1,2-diol] | – | – | – | – | – | – | – | – | – | – | – | – | – | – | – | – | – | – | – | – | Kd (TTR fibrils [8]; [15]): 0.11 µM; Kd (TTR fibrils [8]; read-out: Kd2, TTR fibrils): > 10 µM
3 | Cc1ccc2c(c1)sc(-c1ccc(N(C)C)cc1)[n+]2C [ThT, thioflavin T] | – | – | – | – | – | – | – | – | – | – | – | – | – | – | – | – | – | – | – | – | Kd (lysozyme fibrils [12]; read-out: Kd1 of ThT binding to lysozyme fibrils): 0.13 µM; Kd (lysozyme fibrils [12]; read-out: Kd2 of ThT binding to lysozyme fibrils): 17.9 µM; average fluorescence lifetime t1/2 [13]: < 1 ns; Kd (insulin fibrils [14]): 10.4 µM

The next lines start with results.

Row | λem2: emission maxima of probe bound to TTR fibrils (TTR fibrils [1]) | α1 (normalized pre-exponential factor) (Aβ1-42 fibrils [2]) | α2 (normalized pre-exponential factor) (Aβ1-42 fibrils [2]) | τ2 (Aβ1-42 fibrils [2]) [ns] | τavg (average fluorescence lifetime) (Aβ1-42 fibrils [2]) | λem1 (emission wavelength of decay) (Aβ1-42 fibrils [2]) [nm] | τ1 (Aβ1-42 fibrils [2]) [ns] | Kd (TTR fibrils [3]) [µM] | Int: fold increase in fluorescence intensity upon binding to Aβ1-42 fibrils (Aβ1-42 fibrils [4]) [fold] | Int: fold increase in fluorescence intensity upon binding to insulin fibrils (insulin fibrils [5]) [fold] | λem2: emission maxima of probe bound to insulin fibrils (insulin fibrils [5]) | Kd (Aβ1-42 fibrils [6]) [µM] | Int: fold increase in fluorescence intensity upon binding to lysozyme fibrils (lysozyme fibrils [7]) [fold] | λem2: emission maxima of probe bound to lysozyme fibrils (lysozyme fibrils [7]) [nm] | Kd (lysozyme fibrils [9]) [µM] | Stokes shift [10] [nm] | λmax (abs) [10] [nm] | λmax (em) [10] [nm] | ε [10] | SMILES | fluorescence / binding with freshly prepared native Aβ1-42 (native Aβ1-42) | further results
4 | 395 nm | 0.54 | 0.46 | 1.65 | 1.5 ns and 1.45 ns | 420 | 0.23 | 12.3 ± 1 | 6.9 | 13.7 | 410 nm | 2.2 ± 0.4 | 13.1 | 410 | 2.9 ± 0.2 | 86 | 334 | 420 | 30 170 L·M^–1 cm^–1 | Oc1ccc(/C=C/c2ccc3ccccc3c2)cc1O [Compound 3, (E)-4-(2-(naphthalen-2-yl)vinyl)benzene-1,2-diol] | showed some binding | λem2: emission maxima of probe bound to Aβ1-42 fibrils (Aβ1-42 fibrils [4]): 408 nm; Kd (TTR fibrils [8]; [15]): 0.07 µM; Kd (TTR fibrils [8]; read-out: Kd2, TTR fibrils): > 10 µM; α1 (normalized pre-exponential factor) (Fluorescence lifetime): 1; λem1 (emission wavelength of decay) (Fluorescence lifetime): 415 nm; τavg (average fluorescence lifetime) (Fluorescence lifetime): 0.52 ns; τ1 (Fluorescence lifetime): 0.52 ns; Kd (insulin fibrils [11]): 4.5 ± 0.4 µM
5 | 451 nm and 475 nm | 0.38 | 0.62 | 6.06 | 5.7 ns and 5.73 ns | 460 | 0.64 | 7.4 ± 0.5 | 10.3 | 91.4 | 451 nm and 471 nm | 1.6 ± 0.1 | 37.5 | 451 | 2.8 ± 0.4 | 148 | 335 | 483 | 27 070 L·M^–1 cm^–1 | Oc1ccc(/C=C/c2ccc3cc4ccccc4cc3c2)cc1O [Compound 4, (E)-4-(2-(anthracen-2-yl)vinyl)benzene-1,2-diol] | Neither 2, 4, or 5 fluoresced appreciably | emission peaks of probe bound to native TTR (native TTR; excitation 330 nm): 449 nm and 476 nm; fluorescence intensity increase upon binding to native TTR (native TTR; versus probe in buffer): about 6.1 fold; α1 (normalized pre-exponential factor) (Fluorescence lifetime): 1; λem1 (emission wavelength of decay) (Fluorescence lifetime): 475 nm; τavg (average fluorescence lifetime) (Fluorescence lifetime): 4.23 ns; τ1 (Fluorescence lifetime): 4.23 ns; Kd (insulin fibrils [11]): 3.7 ± 0.6 µM
